Source: PubChem BioAssay
hERG protect = shields human hERG channel from block by proarrhythmic agents | CHO-hERG, FluxOR thallium flux, dofetilide IC70 present | activation (rescue from dofetilide block), less the hit threshold, % at 10 µM | 310,000 tested, 0.51% active | Q12809 | AID 1511;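 active means activation above the mean of controls blocked by dofetilide plus 5 SD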;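 further: thallium influx through hERG after potassium depolarization seen as dye fluorescence rise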
PHOSPHO1 inh = blocks human PHOSPHO1 phosphatase activity; Q8TCT1; recombinant PHOSPHO1, absorbance phosphatase assay; inhibition, % at 13.3 µM; 290,000 tested, 1.1% active; in the data active means inhibition above about 60%
KCNQ1 inh = inhibitors of human KCNQ1 potassium channel; 310,000 tested, 1.3% active; P51787; CHO-K1 KCNQ1, FluxOR thallium flux fluorescence; hits give high values; B-score at 10 µM;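 active means compounds whose thallium flux B-score, printed positive for inhibition, exceeds three library SD while starting fluorescence stays within three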;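 further: channel opened by potassium depolarization with thallium stimulus after 20 min compound exposure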
KCNK9 block = inhibitors of human KCNK9 two-pore domain potassium channel; Q9NPC2; HEK293 KCNK9, FluxOR thallium flux fluorescence; hits give low values; B-score at 10 µM; 310,000 tested, 1.2% active; AID 488922;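 active means ratio B-score over 3 SD below the library mean, with starting fluorescence within 5 SD of its mean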;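 further: negative B-score means less thallium flux so channel inhibition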
KCNQ1 act = human KCNQ1 channel potentiation or activation; B-score at 10 µM; CHO-K1 KCNQ1, thallium flux FluxOR fluorescence; hits give high values; 310,000 tested, 0.35% active; P51787;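 active means fluorescence ratio B-score, a plate-corrected score, at least three library SD, with initial intensity B-score within 5 SD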
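Doses: Single concentration per compound, DMSO matched to controls | Test system: KCNQ1-transfected CHO-K1 cells | Timing: 90 min dye loading and 20 min compound exposure, both at room temperature | Measured by: Kinetic FluxOR thallium fluorescence, 10-s 1-Hz baseline, 110-s post-stimulus read | Medium: Assay buffer with matched DMSO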
KCNK3 inh = human KCNK3 channel inhibition, primary screen; AID 602410; CHO-KCNK3 thallium flux, FluxOR fluorescence; hits give low values; O14649; 340,000 tested, 0.84% active; B-score at 10 µM;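 active means B-score under library mean minus 4 SD, starting fluorescence ratio at most library mean plus 5 SD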;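 further: more negative B-score means stronger inhibition of thallium flux through KCNK3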
KCNK9 block conf = human KCNK9 inhibitor confirmation. shares compounds with KCNK9 block. HEK293 KCNK9 cells, FluxOR thallium flux fluorescence. inhibition, % at 10 µM. 4,900 tested, 43% active;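 active means thallium signal inhibited by more than 5 SD of the compound-free buffer control wells, on both duplicate plates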
Kir21 sel = mouse Kir2.1 off-target activity of KCNK9 modulators; shares compounds with KCNK9 block; Kir2.1 cells, FluxOR thallium flux fluorescence; inhibition, % at 10 µM; 4,900 tested, 4% active;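 active means thallium signal drop more than 5 SD beyond the mean of the no-compound control wells, seen in both duplicate plates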;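 further: signal is fluorescence rise after thallium addition divided by baseline fluorescence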
Target sequence (P35561 whole entry, looked up): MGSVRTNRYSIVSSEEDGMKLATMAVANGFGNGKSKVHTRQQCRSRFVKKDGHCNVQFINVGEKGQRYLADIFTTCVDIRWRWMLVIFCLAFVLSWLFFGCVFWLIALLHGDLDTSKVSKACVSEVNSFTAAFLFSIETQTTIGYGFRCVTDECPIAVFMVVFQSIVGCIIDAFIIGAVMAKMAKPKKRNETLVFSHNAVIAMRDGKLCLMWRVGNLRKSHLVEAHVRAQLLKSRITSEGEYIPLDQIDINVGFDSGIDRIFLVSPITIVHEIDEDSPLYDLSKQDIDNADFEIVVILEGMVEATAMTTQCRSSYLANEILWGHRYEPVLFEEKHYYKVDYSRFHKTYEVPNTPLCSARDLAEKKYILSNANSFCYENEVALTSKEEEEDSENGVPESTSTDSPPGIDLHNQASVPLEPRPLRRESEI
KCNK9 uninduced = non-induced cell nonspecific activity of KCNK9 modulators; shares compounds with KCNK9 block; non-induced KCNK9-HEK293, FluxOR thallium flux; inhibition, % at 10 µM; 4,900 tested, 40% active;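 active means thallium signal drop beyond 5 SD of the untreated control mean, on both duplicate plates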
Numbers stand for hits. In the library only some 4% were active in any assay of this set; here they are far more common.

Screening CSCC[C@H](NC(=O)[C@H]1CC[C@H](CNC(=O)[C@@H](N)Cc2ccccc2)CC1)C(=O)O returned hERG protect inactive, KCNQ1 inh inactive, KCNK9 block inactive, KCNQ1 act inactive and KCNK3 inh inactive.
For CCOC(=O)Cn1cnc2scc(-c3ccc(C)cc3)c2c1=O the results were hERG protect inactive, PHOSPHO1 inh inactive, KCNQ1 inh inactive, KCNK9 block inactive, KCNQ1 act inactive, KCNK3 inh inactive, KCNK9 block conf inactive, Kir21 sel inactive and KCNK9 uninduced inactive.
Screening COC(=O)Cc1c(C)nc2nc(Cc3ccccc3)[nH]n2c1=O returned hERG protect inactive, PHOSPHO1 inh inactive, KCNQ1 inh inactive, KCNK9 block inactive, KCNQ1 act inactive and KCNK3 inh inactive.
For Cc1cc(Oc2ccccc2)nc(SCC(=O)Nc2ccc(Cl)c(Cl)c2)n1 the results were hERG protect inactive, PHOSPHO1 inh inactive, KCNQ1 inh inactive, KCNK9 block inactive, KCNQ1 act inactive and KCNK3 inh inactive.
For Cc1ccc(-c2ccc(C(=O)Nc3ccccc3)o2)c2ccccc12 the results were hERG protect inactive, PHOSPHO1 inh inactive, KCNQ1 inh 6, KCNK9 block inactive, KCNQ1 act inactive, KCNK3 inh inactive, KCNK9 block conf inactive, Kir21 sel inactive and KCNK9 uninduced inactive.
`CCOC(CCn1c(SCc2cccc([N+](=O)[O-])c2)nc2ccccc2c1=O)OCC` gave hERG protect inactive, PHOSPHO1 inh inactive, KCNQ1 inh inactive, KCNK9 block -15, KCNQ1 act inactive, KCNK3 inh inactive, KCNK9 block conf 68%, Kir21 sel inactive and KCNK9 uninduced 45%.
`CCOc1ccc(CNC2CCCc3ccccc32)cc1` (configuration not stated) gave hERG protect inactive, PHOSPHO1 inh inactive, KCNQ1 inh inactive, KCNK9 block inactive, KCNQ1 act inactive and KCNK3 inh inactive.
Screening CCOc1ccccc1C(=O)N1CCN(C(c2ccccc2)c2ccccc2)CC1 returned hERG protect inactive, PHOSPHO1 inh inactive, KCNQ1 inh inactive, KCNK9 block -8.4, KCNQ1 act inactive, KCNK3 inh inactive, KCNK9 block conf inactive, Kir21 sel inactive and KCNK9 uninduced 26%.
Cc1ccc(Nc2nc(CSc3nnc(-c4cccnc4)n3-c3ccccc3C)cs2)cc1 was read as hERG protect inactive, PHOSPHO1 inh inactive, KCNQ1 inh inactive, KCNK9 block -9.92, KCNQ1 act inactive, KCNK3 inh inactive, KCNK9 block conf inactive, Kir21 sel inactive and KCNK9 uninduced inactive.
Screening CCCCC(=O)NCCc1cc2c(OC)ccc(OC)c2[nH]c1=O returned hERG protect inactive, PHOSPHO1 inh inactive, KCNQ1 inh inactive, KCNK9 block inactive, KCNQ1 act inactive, KCNK3 inh inactive, KCNK9 block conf inactive, Kir21 sel inactive and KCNK9 uninduced inactive.
Screening Cc1ccc(S(=O)(=O)N2CCC(=O)N(CCOCc3cccc(C)c3)CC2)cc1 returned hERG protect inactive, PHOSPHO1 inh inactive, KCNQ1 inh inactive, KCNK9 block inactive, KCNQ1 act inactive, KCNK3 inh inactive, KCNK9 block conf inactive, Kir21 sel inactive and KCNK9 uninduced inactive.
Screening c1ccc(CCc2nn3c(-c4ccncc4)nnc3s2)cc1 returned hERG protect inactive, PHOSPHO1 inh inactive, KCNQ1 inh inactive, KCNK9 block inactive, KCNQ1 act inactive and KCNK3 inh inactive.
CN(Cc1ccccc1F)c1nc(-c2cccnc2)nc2ccccc12 was read as hERG protect inactive, PHOSPHO1 inh inactive, KCNQ1 inh inactive, KCNK9 block -8.2, KCNQ1 act inactive, KCNK3 inh inactive, KCNK9 block conf 31%, Kir21 sel inactive and KCNK9 uninduced 28%.
Screening CCCNC(=O)C1(CC2CC(c3ccccc3)=NO2)CCN(C(=O)Cc2ccc(F)cc2)CC1 (configuration not stated) returned hERG protect inactive, KCNQ1 inh inactive, KCNK9 block inactive, KCNQ1 act inactive and KCNK3 inh inactive.
For Cc1cc(C)cc(NC(=S)N(Cc2ccc(Cl)cc2)Cc2ccc(C(=O)O)cc2)c1 the results were hERG protect inactive, PHOSPHO1 inh inactive, KCNQ1 inh inactive, KCNK9 block inactive, KCNQ1 act inactive and KCNK3 inh inactive.
